IMP-1 inh-1: blocks Pseudomonas aeruginosa IMP-1 metallo-beta-lactamase; AID 1556; 0.45% of 290,000 active; inhibition, % at 5.6 µM; purified IMP-1, nitrocefin hydrolysis, epi-absorbance fluorescence;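 active = inhibition above the mean plus 3 SD of all compounds in the same screening run, cut at about 4.5% in these data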
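System: purified IMP-1; amount: IMP-1 0.2 nM before substrate addition; compound: single dose, 5.6 µM; times: 25 °C, 15 min preincubation, 25 min reaction; signal: Epi-absorbance via hydrolysed-nitrocefin quenching of white-plate fluorescence, 480/530 nm, EDTA stop; benchmarks: DMSO with and without IMP-1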
dFosB activator: enhances mouse delta FosB homodimer DNA binding; P13346; purified delta FosB, TAMRA-CDK5 oligo fluorescence polarization; percent of positive-control signal above neutral wells; activation, % at 25 µM; 0.99% of 340,000 active;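 active = mean activation above about 17%, with every replicate also reaching it, limit read from the data, passing the limit was not always enough; inconclusive = only one of the two conditions met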
Target sequence (P13346 whole entry, looked up): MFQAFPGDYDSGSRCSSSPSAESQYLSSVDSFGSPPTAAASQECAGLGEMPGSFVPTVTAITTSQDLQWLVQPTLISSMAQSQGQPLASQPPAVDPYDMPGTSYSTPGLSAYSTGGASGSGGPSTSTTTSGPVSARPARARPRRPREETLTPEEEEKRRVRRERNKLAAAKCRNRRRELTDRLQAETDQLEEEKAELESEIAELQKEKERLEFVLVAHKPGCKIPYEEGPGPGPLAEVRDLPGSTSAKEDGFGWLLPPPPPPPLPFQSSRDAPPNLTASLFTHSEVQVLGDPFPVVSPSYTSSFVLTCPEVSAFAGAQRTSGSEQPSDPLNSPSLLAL
m5-HT2A agonist: activates the mouse 5-HT2A serotonin receptor; activation, % at 7.6 µM; P35363; CHO-K1 mHTR2A beta-arrestin complementation, luminescence; percent of 30 µM serotonin response; 0.66% of 360,000 active;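 active = activation above a run cutoff, the mean activation of all tested compounds plus 3 SD, cut at about 14% in these data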
VIM-2 inh: blocks Pseudomonas aeruginosa VIM-2 metallo-beta-lactamase. AID 1527. 0.89% of 290,000 active. purified VIM-2, nitrocefin hydrolysis, epi-absorbance fluorescence. inhibition, % at 5.6 µM;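 active = inhibition above the mean of all tested compounds plus 3 SD, cutoff set per screening run, cut at about 7.5% in these data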;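 note: red hydrolysis product quenches plate fluorescence so inhibitors raise well fluorescence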
IMP-1 inh-2: blocks IMP-1 metallo-beta-lactamase in VIM-2 selectivity screen. shares compounds with VIM-2 inh. purified IMP-1, nitrocefin hydrolysis, epi-absorbance fluorescence. inhibition, % at 5.6 µM. 1,300 tested, under 10 active. AID 1856; call rule not given here
VIM-2 FRET inh: inhibits VIM-2 in FRET assay to exclude epi-absorbance artifacts. shares compounds with VIM-2 inh. purified VIM-2, CCF2 FRET substrate hydrolysis. inhibition, % at 5.6 µM. 23% of 1,300 active;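 active = inhibition above the mean of all tested compounds plus 3 SD, cut at about 19% in these data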
TEM-1 inh: TEM-1 inhibition, counter-screen for VIM-2 inhibitors | shares compounds with VIM-2 inh | Purified TEM-1, nitrocefin hydrolysis, epi-absorbance fluorescence | inhibition, % at 5.6 µM | 3% of 1,300 active | AID 1866;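 active = inhibition above that campaign's mean inhibition plus 3 SD, cut at about 0.46% in these data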
VIM-2 confirm 2: confirmation of P. aeruginosa VIM-2 metallo-beta-lactamase inhibitors. inhibition, % at 5.6 µM. 96% of 1,300 active. purified VIM-2, nitrocefin hydrolysis, epi-absorbance. shares compounds with VIM-2 inh. AID 2187;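 active = inhibition of the VIM-2 beta-lactamase enzyme above about 11% from the earlier first-round screen, limit read from the data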
Numbers stand for hits; – = inactive; ? = inconclusive; · = no result shown. This is a sample that favours compounds with a hit; in the whole collection about 2.5% have one here.

SMILES	IMP-1 inh-1	dFosB activator	m5-HT2A agonist	VIM-2 inh	IMP-1 inh-2	VIM-2 FRET inh	TEM-1 inh	VIM-2 confirm 2
COc1cnc(-c2ccccn2)nc1Oc1ccc(Cl)c2ccccc12	–	–	–	39	–	–	–	76
CCc1ccc(NC(=O)CCn2c(=O)c3cccn3c3ccccc32)cc1	–	–	–	–	·	·	·	·
O=C(CSc1nnc(NC(=O)c2cccc(F)c2)s1)NCc1ccco1	–	–	–	33	–	54	–	39
Cc1c(OCC(=O)NC2CCN(Cc3ccccc3)CC2)ccc2c3c(c(=O)oc12)CCC3	–	–	–	36	–	–	–	45
Cn1c(N)c(C(=O)COC(=O)c2cc(C3CC3)nc3ccccc23)c(=O)n(C)c1=O	–	–	–	13	–	–	–	63
CSc1sc(C(=O)NC(=O)NCc2ccncc2)c(C)c1-c1ccon1	–	–	–	32.4	–	–	–	41.6
CCOC(=O)c1cnc2c(CC)cccc2c1NCCCN1CCOCC1	–	–	–	24.4	–	–	–	32.6
CC1(C(=O)OCC(=O)Nc2ccc3ccccc3c2)CC1(Cl)Cl (stereo not drawn)	–	–	–	–	·	·	·	·
O=C(Nc1ccc(N2CCOCC2)cc1)C1CC(=O)N(c2ccc(F)cc2)C1 (stereo not drawn)	–	–	–	–	·	·	·	·
Cc1ccc(C)c(NC(=O)CCN2CCCC(C)C2)c1 (stereo not drawn)	–	–	–	–	·	·	·	·
Cc1ccc(NC(=O)C2CCCN(S(=O)(=O)c3ccc4c(c3)oc(=O)n4C)C2)nc1 (stereo not drawn)	–	–	–	–	·	·	·	·
COc1ccc(OC)c(C2C(C(=O)c3ccco3)=C(O)C(=O)N2Cc2cccnc2)c1 (stereo not drawn)	–	–	–	61.1	–	78.2	–	67.9
CCN(CC(=O)Nc1ccccc1OC)C(=O)CN1C(=O)NC(C)(c2ccc3ccccc3c2)C1=O (stereo not drawn)	·	–	–	·	·	·	·	·
COC(=O)C1=C(CS(=O)(=O)c2ccc(C)cc2)NC(=O)NC1c1ccc(OC)c(OC)c1 (stereo not drawn)	–	–	–	–	·	·	·	·
COc1ccc(Br)cc1CN1CCN(c2ncccn2)CC1	·	–	–	·	·	·	·	·
CCC(C)NC(=O)CCc1c(C)nc2c(c(C)nn2-c2ccccc2)c1C (stereo not drawn)	–	–	–	–	·	·	·	·
Cc1cc(-c2ccco2)n2c(nc3ccccc32)c1C#N	–	–	–	18	–	32	–	43
CCOc1ccc(CNC(=O)C2Cc3cc(S(=O)(=O)N4CCCC4)ccc3N2C(C)=O)cc1 (stereo not drawn)	–	–	–	25	–	–	–	–
CCN(C[C@H]1N[C@@](Cc2ccccc2)(C(=O)OC)[C@H]2C(=O)N(C)C(=O)[C@@H]12)C(C)=O	·	–	–	·	·	·	·	·
COc1cc2c(cc1OC)C(c1ccc(-c3cc(Cl)ccc3Cl)o1)=NCC2	–	–	–	–	·	·	·	·
COc1cc(OC)c(N(C)S(=O)(=O)c2cccc(C(=O)OCC(=O)N(C)C3CCCCC3)c2)cc1Cl	·	–	–	·	·	·	·	·
CCc1nc(Nc2ccncc2)c2oc3ccccc3c2n1	–	–	–	44	–	–	–	54
CCN(CC)CCCNc1nc2cc(OC)c(OC)cc2c2nc(-c3cccnc3)nn12	–	245.1	–	22.3	–	–	–	42.4
Cc1ccc(OCc2cc(C(=O)N(C)C3CCCc4ccccc43)no2)cc1C (stereo not drawn)	·	·	–	·	·	·	·	·
CCc1nc(Nc2cccc(O)c2)c2oc3ccccc3c2n1	–	–	–	–	·	·	·	·
CSc1ccccc1NC(=O)C1CCN(S(C)(=O)=O)CC1	–	–	–	–	·	·	·	·
O=c1c2ccccc2nnn1Cc1nnc(-c2ccccc2Br)o1	–	–	–	17	–	21	–	13
Cc1c(OCC(=O)N[C@@H](CSCc2ccccc2)C(=O)O)ccc2c3c(c(=O)oc12)CCC3	–	–	–	13	–	–	–	19
Cn1c(N)c(C(=O)COC(=O)c2cc(-c3ccco3)nc3ccccc23)c(=O)n(C)c1=O	–	–	–	14	–	–	–	37

Source: PubChem BioAssay
